# Results as given in publication PMC8606320 (Bioorganic & Medicinal Chemistry, 2021).
# Key:
# [1] = system: SARS-CoV-2; conditions: COVID-19 patients, on the 6th day; cited from earlier work
# [2] = system: SARS-CoV-2; format: cell-based
# [3] = In vivo acute toxicity assay; conditions: oral 230 mg/kg twice a day
# In short: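 Test compounds as sulfate salts, dissolved in physiological saline. Mice (25 g) were fasted overnight: 16 male and 16 female in four groups (n = 8), male and female vehicle controls and male and female test groups. They were dosed intragastrically with vehicle or 230 mg/kg twice a day. Death, daily behaviour and body weight were monitored for 20 days, and survival was plotted as curves.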
compound,measurement,setting,value
"CCN(CCO)CCCC(C)Nc1ccnc2cc(Cl)ccc12.O=S(=O)(O)O (racemic) [Rac-HCQ, hydroxychloroquine, reference compound]",nasopharyngeal swab virus negative rate,[1],57.1%
same,inhibition of cytopathic changes caused by the virus,[2],complete inhibition
"CCC(CC)COC(=O)[C@H](C)N[P@](=O)(OC[C@H]1O[C@@](C#N)(c2ccc3c(N)ncnn23)[C@H](O)[C@@H]1O)Oc1ccccc1 [Remdesivir, reference compound]",inhibition of the occurrence of lesions (CPE),[2],completely inhibited
(S)-2-((4-((7-chloroquinolin-4-yl) amino) pentyl) (ethyl) amino) ethan-1-ol sulfate [S-HCQ],day at which mice appeared malaise,[3]; monitored 20 days,9 dpd
same,inhibition of cytopathic changes caused by the virus,[2],complete inhibition
(R)-2-((4-((7-chloroquinolin-4-yl) amino) pentyl) (ethyl) amino) ethan-1-ol sulfate [R-HCQ],tolerability in mice compared to Rac-HCQ and S-HCQ,[3],better tolerated
same,day until which mice performed well,[3]; monitored 20 days,12 dpd
same,inhibition of cytopathic changes caused by the virus,[2],complete inhibition
